Data as given in ChEMBL document CHEMBL1144297, “Design and synthesis of macrocycles active against vancomycin-resistant enterococci (VRE): the interplay between d-Ala-d-Lac binding and hydrophobic effect” (2005).
Values after ≈ are worked out from the molar mass of the structure shown. Starred links: 1 amine or outer side, 2 acyl side, 3 side chain; linkers in the order of their positions; H or OH if unused. Positions of bridges follow the written chain, without caps; N, C: chain ends. Non-standard residues stand in square brackets, D forms with d. Residues, ends and D or L forms follow the SMILES beside them. *: point of attachment. X1 = O=C1C[C@@H](C(=O)[*:2])N([*:1])C[C@H]1CS[C@@H]1CN2CCC1CC2; NMePhe(4-NMe2) = CN[C@@H](Cc1ccc(N(C)C)cc1)C(=O)O; Picolinoyl(3-OH) = O=C(c1ncccc1O)*; Phg = N[C@H](C(=O)O)c1ccccc1; dAbu = CC[C@@H](N)C(=O)O

Experiments:
Enterococcus faecalis [1] = assay: Minimum inhibitory concentration against vancomycin sensitive Enterococci faecalis L559 strain was determined; type: functional
Outline: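 Standard microdilution MIC assay against strain L559, isogenic with L560.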

Enterococcus faecalis [2] = assay: Minimum inhibitory concentration against vancomycin resistant Enterococci faecalis L560 strain was determined; type: functional
Outline: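 Standard microdilution MIC assay against strain L560, which forms an isogenic pair with L559.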

Enterococcus faecium [3] = assay: Minimum inhibitory concentration against vancomycin resistant Enterococci faecium L2215 strain was determined; type: functional
Outline: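 Standard microdilution MIC assay against strain L2215, a Van-A clinical isolate.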

Enterococcus faecium [4] = assay: Minimum inhibitory concentration against vancomycin sensitive Enterococci faecium L568 strain was determined; type: functional
Outline: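 Standard microdilution assay giving the minimum inhibitory concentration. The test organism is strain L568, which is isogenic with L569.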

Staphylococcus aureus = assay: Minimum inhibitory concentration against Staphylococcus aureus L613 strain was determined
[5] = Enterococcus faecalis, read-out: MIC
[6] = Enterococcus faecium, read-out: MIC

| Structure (SMILES) | MIC (Enterococcus faecalis [1]; [5]) [µg/mL] | MIC (Enterococcus faecalis [2]; [5]) [µg/mL] | MIC (Enterococcus faecium [3]; [6]) [µg/mL] | MIC (Enterococcus faecium [4]; [6]) [µg/mL] | MIC (Staphylococcus aureus) [µg/mL] | MIC (Enterococcus faecalis [1]) [µg/mL] | MIC (Enterococcus faecium [4]) [µg/mL] | MIC (Enterococcus faecalis [2]) [µg/mL] | MIC (Enterococcus faecium [3]) [µg/mL] |
| --- | --- | --- | --- | --- | --- | --- | --- | --- | --- |
| CN[C@H](CC(C)C)C(=O)N[C@H]1C(=O)N[C@@H](CC(N)=O)C(=O)N[C@H]2C(=O)N[C@H]3C(=O)N[C@H](C(=O)N[C@H](C(=O)O)c4cc(O)cc(O)c4-c4cc3ccc4O)[C@H](O)c3ccc(c(Cl)c3)Oc3cc2cc(c3O[C@@H]2O[C@H](CO)[C@@H](O)[C@H](O)[C@H]2O[C@H]2C[C@](C)(N)[C@H](O)[C@H](C)O2)Oc2ccc(cc2Cl)[C@H]1O [VANCOMYCIN] | 1 (≈ 0.69 µM) | > 128 | > 128 | – | – | – | – | – | – |
| COC(=O)[C@H](N)C1NC(=O)[C@H](Cc2ccccc2)NC(=O)[C@H](NC(=O)[C@H](N)CC(C)C)Cc2ccc(c([N+](=O)[O-])c2)Oc2cc1cc(O)c2OC.Cl (some centres not stated) | 512 | 512 | – | > 1020 | > 1020 | – | – | – | – |
| CCCCCCCCCCCC(=O)NC1C(Oc2cc3cc(c2OC)Oc2ccc(cc2[N+](=O)[O-])C[C@@H](NC(=O)[C@H](N)CC(C)C)C(=O)N[C@@H](Cc2ccccc2)C(=O)NC3[C@@H](NC(C)=O)C(=O)O)OC(O)C(O)C1O.Cl (some centres not stated) | 64 | 64 | 1020 | > 1020 | > 1020 | – | – | – | – |
| CCCCCCCCCCCNC(=O)N[C@@H](C(=O)O)C1NC(=O)[C@H](Cc2ccccc2)NC(=O)[C@H](NC(=O)[C@H](N)CC(C)C)Cc2ccc(c([N+](=O)[O-])c2)Oc2cc1cc(OC1OC(O)C(O)C(O)C1NC(=O)CCCCCCCCCCC)c2OC.Cl (some centres not stated) | 8 | 8 | 32 | 256 | > 256 | – | – | – | – |
| CC(=O)N[C@@H]1[C@H](Oc2c3cc4cc2Oc2ccc(cc2Cl)[C@@H](O[C@@H]2O[C@@H](CO)[C@@H](O)[C@H](O)[C@@H]2NC(C)=O)[C@@H]2NC(=O)[C@H](NC(=O)[C@@H]4NC(=O)[C@H]4NC(=O)[C@@H](Cc5ccc(c(Cl)c5)O3)NC(=O)[C@H](N)c3ccc(O)c(c3)Oc3cc(O)cc4c3)c3ccc(O)c(c3)-c3c(O[C@H]4O[C@H](CO)[C@@H](O)[C@@H](O)[C@@H]4O)cc(O)cc3[C@@H](C(=O)O)NC2=O)O[C@@H](CO)[C@@H](O)[C@@H]1O | 0.125 (≈ 0.0707 µM) | 64 (≈ 36.2 µM) | > 128 | 0.5 (≈ 0.283 µM) | 1 (≈ 0.566 µM) | – | – | – | – |
| COC(=O)[C@@H](C1NC(=O)[C@H](Cc2ccccc2)NC(=O)[C@H](NC(=O)[C@H](N)CC(C)C)Cc2ccc(c([N+](=O)[O-])c2)Oc2cc1cc(OC)c2OC)N(C)C.Cl (some centres not stated) | 128 | 128 | – | > 128 | > 128 | – | – | – | – |
| CCN(CC)CCS(=O)(=O)[C@@H]1CCN2C(=O)c3coc(n3)CC(=O)C[C@H](O)/C=C(C)/C=C/CNC(=O)/C=C/[C@@H](C)[C@@H](C(C)C)OC(=O)[C@@H]12.CC[C@H]1NC(=O)[C@@H](NC(=O)c2ncccc2O)[C@@H](C)OC(=O)[C@H](c2ccccc2)NC(=O)[C@@H]2CC(=O)[C@H](CS[C@@H]3CN4CCC3CC4)CN2C(=O)[C@H](Cc2ccc(N(C)C)cc2)N(C)C(=O)[C@@H]2CCCN2C1=O [QUINUPRISTIN/DALFOPRISTIN] ({Picolinoyl(3-OH)}-T[dAbu]P[NMePhe(4-NMe2)][X1][Phg]; ester 1-C) | 4 | 8 | 4 | 4 | 1 | – | – | – | – |
| CCCCCCCCCCCNC(=O)N[C@@H](C(=O)O)C1NC(=O)[C@H](Cc2ccccc2)NC(=O)[C@H](N)Cc2ccc(c([N+](=O)[O-])c2)Oc2cc1cc(O)c2OC.Cl (some centres not stated) | 128 | > 128 | > 128 | 128 | > 128 | – | – | – | – |
| CCCCCCCCCCCC(=O)N[C@@H](C(=O)O)C1NC(=O)[C@H](Cc2ccccc2)NC(=O)[C@H](NC(=O)[C@H](N)CC(C)C)Cc2ccc(c([N+](=O)[O-])c2)Oc2cc1cc(O)c2OC.Cl (stereo in doubt; 2d) | 4 | 4 | 8 | 128 | 64 | – | – | – | – |
| CCCCCCCCCCCC(=O)N[C@@H](C(=O)O)C1NC(=O)[C@H](Cc2ccccc2)NC(=O)[C@H](NC(=O)[C@H](N)CC(C)C)Cc2ccc(cc2)Oc2cc1cc(O)c2OC.Cl (some centres not stated) | 128 | 128 | – | > 128 | > 128 | – | – | – | – |
| COc1c(O)cc2cc1Oc1ccc(cc1[N+](=O)[O-])C[C@@H](NC(=O)[C@H](N)CC(C)C)C(=O)N[C@@H](Cc1ccccc1)C(=O)NC2[C@@H](NC(C)=O)C(=O)O.Cl (some centres not stated) | > 1020 | – | – | > 1020 | > 1020 | – | – | – | – |
| CCCCCCCCCCCC(=O)N[C@@H](C(=O)O)C1NC(=O)[C@H](Cc2ccccc2)NC(=O)[C@H](NC(=O)[C@H](N)CC(C)C)Cc2ccc(c([N+](=O)[O-])c2)Oc2cc1cc(O)c2OC.Cl (stereo in doubt; 2e) | – | – | – | – | – | 8 | >128 | 8 | 16 |
| CCCCCCCCCCCC(=O)N[C@@H](C(=O)O)C1NC(=O)[C@H](Cc2ccccc2)NC(=O)[C@H](NC(=O)[C@H](N)CC(C)C)Cc2ccc(c([N+](=O)[O-])c2)Oc2cc1cc(OCc1ccccc1)c2OC.Cl (some centres not stated) | 8 | 4 | 16 | 256 | 128 | – | – | – | – |
